In PubChem BioAssay AID504382 (The Scripps Research Institute Molecular Screening Center, 2011):
Screen size: about 2,500 compounds; about 460 (18%) were called active.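 How the source made its calls: active means mean activation above a cutoff of low control average plus 3 SD from the earlier screen (cut at about 12% in these data); inactive means the rest.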 The list is a sample of the results.

Assay: IANBD-channel fluorescence artefacts in buffer – biochemical, artefact control for cardiac RTF calcium sensitizer project, confirmation (AID 504382)
Settings: IANBD fluorescence interference counterscreen, EC20 Ca2+, at 7.2 µM, stronger effect = higher value, scaled: EC20 calcium 0, EC100 calcium 100
Method in brief: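 timing = compound incubation 15 min at 25 °C before fluorescence reading | technique = fluorescence at 480 nm excitation, 540 nm emission | evaluation = interference relative to controls | replication = triplicate wells per compound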

| SMILES | fluorescence artifact activation |
| --- | --- |
| CCN(CC)c1ccc2cc(S(=O)(=O)c3ccc(C)cc3)c(=O)oc2c1 | 9.02% (inactive) |
| CS/C(=N\S(=O)(=O)c1cccs1)Nc1cccc(Cl)c1C | 16.4% (active) |
| O=C(c1cnc2ccccc2n1)N1CCN(c2ccc(C(F)(F)F)cn2)CC1 | 5.21% (inactive) |
| COc1ccc(-c2noc(CCC(=O)NCCc3ccccc3)n2)cc1 | 0.2% (inactive) |
| O=C(O)CN1C(=O)/C(=C\c2cn(CC(=O)N3CCOCC3)c3ccccc23)SC1=S | 4.83% (inactive) |
| N#C/C(=C\c1ccc(N2CCOCC2)o1)c1nc2ccccc2[nH]1 | 14.2% (active) |
| Cc1cc(/C=N/NC(N)=S)c(O)c(/C=N/NC(N)=S)c1 | 181% (active) |
| O=C1c2c(O)cc(O)cc2O[C@@]12c1c(cc(O)c3c1O[C@H](c1ccc(O)cc1)[C@@H](O)C3)O[C@@H]2c1ccc(O)cc1 | 0% (inactive) |
| CCOC(=O)c1ccc(-c2c(-c3ccc4c(c3)OCO4)noc2C)cc1F | 0.96% (inactive) |
| O=C(CCc1nc2sc3c(c2c(=O)[nH]1)CCCC3)Nc1ccccc1Cl | 31.9% (active) |
| CCN(CC)c1ccc(/C=C(\C#N)C(=O)c2ccc(Br)cc2)cc1 | -0.11% (inactive) |
| O[C@@H]1CN(C2CCCCC2)CC[C@H]1N1CCN(CCc2ccccc2)CC1 | 7.79% (inactive) |
| O=C(NCc1cccc(F)c1)c1cccc2c1C(=O)c1ccc(N3CCCC3)cc1S2(=O)=O | -0.02% (inactive) |
| Cn1c2c(c(=O)n(C)c1=O)C(C(F)(F)F)(C(F)(F)F)N=C(CCC1CCCCC1)N2 | 0.01% (inactive) |
| Cc1ccc(N2CN(Cc3cccnc3)CNC2=S)cc1 | 0.4% (inactive) |
| Cc1cc(N2CCN(c3nc(-c4ccc([N+](=O)[O-])cc4)cs3)CC2)c2ccccc2n1 | 3.28% (inactive) |
| COC(=O)C1=C(O)/C(=C\c2ccc(CNS(=O)(=O)c3ccc(Cl)cc3)o2)N=C1C | 0.18% (inactive) |
| COC(=O)c1cc(NC(=O)c2ccccc2)c(=O)oc1/C=C/Nc1ccc(Oc2ccccc2)cc1 | 18.6% (active) |
| C=CCNc1sc(C(=O)c2ccc(Br)s2)c(N)c1C#N | 37% (active) |
| C[C@H](CO)NC(=O)[C@@H]1C[C@H]1[C@@H](NP(=O)(c1ccccc1)c1ccccc1)c1ccccc1 | 0.29% (inactive) |
| Oc1[nH]c2ccccc2c1N=Nc1ccc(F)cc1 | 34.1% (active) |
| Cc1nc(Cl)c2c(n1)NC1=C(O2)C(=O)CCC1 | 0.77% (inactive) |
| O=C(N/C(=C/c1cn(-c2ccccc2)nc1-c1ccccc1)C(=O)N1CCOCC1)c1ccc(Cl)cc1Cl | 3.44% (inactive) |
| COc1cc2c(cc1OC)-c1cc3ccc4c(c3c[n+]1CC2)OCO4 | 0.19% (inactive) |

| SMILES | fluorescence artifact activation |
| --- | --- |
| O=C1/C(=C\c2c(NCCOCCO)nc3ccccn3c2=O)SC(=S)N1Cc1ccco1 | 31.6% (active) |
| O=C(O)CCC(=O)Nc1cc(C(F)(F)F)cc(C(F)(F)F)c1 | 3.32% (inactive) |
| CC1(C)CC(=O)C=C(NCc2ccc(Cl)c(Cl)c2)C1 | -0.02% (inactive) |
| O=C(c1ccccc1)c1ccncc1 | 0.03% (inactive) |
| CC(=O)c1nnn(-c2nc(N3CCCC3)nc(N(c3ccccc3)c3ccccc3)n2)c1C | 0.23% (inactive) |
| O=C(N/N=C/c1sc(N2CCOCC2)nc1-c1ccccc1)c1cccc(S(=O)(=O)N2CCCC2)c1 | 0% (inactive) |
| O=C(CSC1CC(=O)N(c2ccc(C(=O)O)cc2)C1=O)Nc1ccc2ccccc2c1 (stereo unspecified) | 0.06% (inactive) |
| COc1ccc(/C=C2\SC(c3ccc(C)cc3)=NC2=O)cc1OC | 0.1% (inactive) |
| OCCN=C1CCCc2c1[nH]c1ccc(Cl)cc21 | 0.44% (inactive) |
| CCOC(=O)C1(CCc2ccccc2)CCN(C(=O)c2occc2C)CC1 | 3.37% (inactive) |
| Cc1cccc(N2C(=O)c3cccc4c(N(C)CCO)ccc(c34)C2=O)c1 | 0.05% (inactive) |
| O=C(c1cccs1)N1CCN=C1SCc1cccc(F)c1 | 0.02% (inactive) |
| Nc1ccc(-c2c3ccc(=O)cc-3oc3cc(O)ccc23)cc1C(=O)O | -0.02% (inactive) |
| COc1ccc2nc3ccccc3nc2c1NC(=O)c1ccc(Cl)cc1Cl | 0.06% (inactive) |
| CC[n+]1c(/C=C/C=C/N(C(C)=O)c2ccccc2)sc2ccccc21 | 49.8% (active) |
| O=C1NCCN1c1ncc([N+](=O)[O-])s1 | 4.21% (inactive) |
| COc1cc(OC)c(OC)cc1/C=C/C(=O)c1ccc(NS(=O)(=O)c2ccc(C)cc2)cc1 | 0.29% (inactive) |
| CC(C)(CO)NCC#Cc1ccccc1 | -0.01% (inactive) |
| Cc1ccc(C)c(OCCN2C(=O)NC3(CCc4ccccc4C3)C2=O)c1 (stereo unspecified) | 0.24% (inactive) |
| CCOC(=O)/C(=C\c1c[nH]c2ccccc12)NC(C)=O | 7.92% (inactive) |
| Cn1nc([N+](=O)[O-])c(C(C#N)c2ccccn2)c(Cl)c1=O (stereo unspecified) | -0.03% (inactive) |
| Cn1c(=O)cc(N)n(Cc2ccccc2)c1=O | 14.3% (active) |
| Cc1ccc(C(=O)Nc2ccc3c(c2)ncn3C)cc1 | 2.41% (inactive) |
| Cc1cc(Br)c2c(c1)C(O)(N1CCCCC1C)C(=O)N2 (stereo unspecified) | 1.99% (inactive) |

| SMILES | fluorescence artifact activation |
| --- | --- |
| O=C(COC(=O)C1CCCCC1)Nc1ccc([N+](=O)[O-])cc1 | 28.8% (active) |
| COc1ccccc1CNC(=O)COC(=O)c1cccc(S(=O)(=O)N2CCOCC2)c1 | 0.16% (inactive) |
| N#Cc1cccc(NC(=O)CSc2ccc3c4c(cccc24)C(=O)c2ccccc2-3)c1 | 0.19% (inactive) |
| Cc1ccc(-c2nc(N)sc2CC(=O)OCC(=O)NCCC(C)C)cc1 | 2.4% (inactive) |
| COc1ccc(-c2cc(C(F)(F)F)c3c(N)c(C(=O)NCCSC)sc3n2)cc1 | 0.08% (inactive) |
| O=C1CCN2C=Nc3cccc4ccc1c2c34 | -0.03% (inactive) |
| Cc1ccc(C(=O)NCC(=O)OCC(=O)c2ccc(Cl)s2)cc1 | 77.8% (active) |
| O=C(O)C(c1ccccc1)N1C(=O)/C(=C\c2ccc(-c3ccc(Br)cc3)o2)SC1=S (stereo unspecified) | 68.3% (active) |
| Cc1cc2nc(/C(C#N)=C\c3ccc(-c4ccccc4C(=O)O)o3)[nH]c2cc1C | 0.09% (inactive) |
| CC(=O)NCC(O)c1ccc([N+](=O)[O-])cc1 (stereo unspecified) | -0.01% (inactive) |
| Oc1[nH]c2ccccc2c1N=Nc1ccccc1Cl | 0.13% (inactive) |
| CC1=NN(c2ccc(C)c(C)c2)C(=O)/C1=C/c1ccc2c(c1)n(C)c(=O)n2C | 16.1% (active) |
| O=C(O)c1ccccc1C1=Nc2ccc(O)cc2Oc2cc(O)ccc21 | 0.18% (inactive) |
| CCOC(=O)N1CCC(Nc2nc3ccccc3nc2NS(=O)(=O)c2ccc(Cl)cc2)CC1 | -0.02% (inactive) |
| CCOc1cc(N(CC)CC)ccc1/C=C(/C#N)c1nc2ccccc2[nH]1 | 0.26% (inactive) |
| COc1ccccc1NC(=O)CC(=O)CSc1nnc(-c2ccc(C)cc2)n1-c1ccccc1 | -0.03% (inactive) |
| COc1cc(/C=C(\C#N)C(=O)c2c[nH]c3ccccc23)cc(OC)c1O | 0.14% (inactive) |
| N#C/C(=C\c1c[nH]c2ccccc12)C(=O)Nc1ncc(Cc2ccc(Cl)cc2Cl)s1 | 5.66% (inactive) |
| NC(=O)c1cc2ccc(O)cc2oc1=NCc1ccccc1 | 0.04% (inactive) |
| CCOc1ccc(Cn2c3ccc(OC)cc3c3nc4ccccc4nc32)cc1 | 23.1% (active) |
| O=C(C1=NN(c2ccccc2)C2C(=O)N(c3cccc(Cl)c3)C(=O)C12)c1ccccc1 (stereo unspecified) | 9.7% (inactive) |
| C=CCNC(=S)N(CC=C)C1CCS(=O)(=O)C1 (stereo unspecified) | 0.07% (inactive) |
| Cc1ccc(CNC(=O)c2cc(-c3ccccc3)nn2Cc2cc(C)no2)cc1 | 0.08% (inactive) |
| Cc1ccc(S(=O)(=O)c2cc(C#N)c(=O)[nH]c2N)cc1 | 6.68% (inactive) |

| SMILES | fluorescence artifact activation |
| --- | --- |
| CCOC(=O)/C(C#N)=C/c1ccc(N2CCN(Cc3ccccc3)CC2)cc1 | 82.2% (active) |
| CC(C)(Cc1cccc(CC(C)(C)C(=O)O)c1)C(=O)O | 0.07% (inactive) |
| COc1ccccc1NS(=O)(=O)c1cc([N+](=O)[O-])ccc1N/N=C/c1c(C)[nH]c2ccccc12 | 4.83% (inactive) |
| CCN(CC(=O)Nc1ccccc1C(=O)NC1CC1)Cc1cccs1 | 25.6% (active) |
| CN1CCS/C1=C/C=C1\SC(=S)N(CC(=O)O)C1=O | 18.9% (active) |
| CN1CCc2c(sc3c2C(=O)NC(c2cccs2)N3)C1 (stereo unspecified) | 0.27% (inactive) |
| O=C(NC1CCCCC1)c1ccccc1NC(=S)NC(=O)C1CCC1 | 8.42% (inactive) |
| CN(C)CCN(C)Cc1c2ccccc2c(CN(C)CCN(C)C)c2ccccc12 | 8.32% (inactive) |
| C=C(C)c1cccc(C(C)(C)NC(=O)Nc2cccnc2)c1 | 5% (inactive) |
| C=CCNc1nc2c(c(=O)[nH]c(=O)n2C)n1CCCc1ccccc1 | -0.06% (inactive) |
| COc1cc2c(cc1OC)CN(Cc1cc(=O)oc3cc(C)c(C)cc13)CC2 | -0.02% (inactive) |
| O=[N+]([O-])c1ccc(N(c2ccccc2)c2ccccc2)cc1 | 2.48% (inactive) |
| O=c1[nH]c2c(s1)C=Nc1ccccc1N2 | 0.01% (inactive) |
| CCOC(=O)c1c(C)oc2c1c(C=NCCO)c(O)c1ccccc12 | 0.07% (inactive) |
| COc1ccc(OC)c(-n2nnnc2SCC(=O)NCCc2ccccc2)c1 | 3.03% (inactive) |
| CC(NC(=O)COc1ccc(N(C)S(=O)(=O)c2ccccc2)cc1)c1ccccc1 (stereo unspecified) | 0.07% (inactive) |
| CN(/N=C/c1ccc(-c2ccc([N+](=O)[O-])cc2)o1)c1ccccc1 | 9.54% (inactive) |
| CN1CCS/C1=C\C=C1/SC(=S)N(CC(=O)O)C1=O | -0.02% (inactive) |
| CC(/C=N/Nc1ccc2nncn2n1)=C\c1ccccc1 | 12.9% (active) |
| Fc1ccc(-c2nc3ccncc3[nH]2)cc1 | 1.25% (inactive) |
| COc1ccc(OC)c(/C=C2/Sc3ccccc3C2=O)c1 | 0.05% (inactive) |
| COc1ccc(-c2cc(C(F)(F)F)nc(S(=O)(=O)CCCC(=O)Nc3cc(C)on3)n2)cc1OC | 3.3% (inactive) |
| CC(=O)c1ccc(NC(=O)C2CCCN(S(=O)(=O)c3c(C)[nH]c(=O)[nH]c3=O)C2)cc1 (stereo unspecified) | 20.3% (active) |
| CC1(C)CC2(CCCN(C(=S)Nc3ccccc3)C2)CCO1 (stereo unspecified) | 0.12% (inactive) |
